The values below come from ChEMBL document CHEMBL3259592, “Synthesis and structure-activity relationship of dihydrobenzofuran derivatives as novel human GPR119 agonists” (Bioorg Med Chem Lett, 2014).

Calls of active or inactive are those of the source. No cut-off for these calls is given here. Some results are limits rather than exact numbers.

For series [1], the target named is T1, Glucose-dependent insulinotropic receptor (Homo sapiens, UniProt Q8TDV5).
T1 sequence (Q8TDV5 whole entry): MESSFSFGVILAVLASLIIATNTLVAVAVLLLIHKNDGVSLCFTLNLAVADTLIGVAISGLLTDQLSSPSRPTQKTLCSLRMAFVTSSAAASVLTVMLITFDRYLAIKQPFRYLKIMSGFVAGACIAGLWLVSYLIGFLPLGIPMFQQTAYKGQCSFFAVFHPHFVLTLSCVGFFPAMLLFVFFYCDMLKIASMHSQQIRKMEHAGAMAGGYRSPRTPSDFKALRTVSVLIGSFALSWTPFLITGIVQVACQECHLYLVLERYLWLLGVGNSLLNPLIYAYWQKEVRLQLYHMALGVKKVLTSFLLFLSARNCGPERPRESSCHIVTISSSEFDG
In words: Agonist activity at human GPR119 expressed in HEK293 cells co-expressing Flp-In-T-Rex assessed as cAMP accumulation after 60 mins. In kind it is functional, cell-based. An outline of the steps: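 Tetracycline-inducible human GPR119 cell line, plated at 7.5 × 10⁵ cells/well 24 h before assay in DMEM with 10% FBS and 1 ng/ml tetracycline. Medium was then swapped for PBS assay buffer containing 25 mM HEPES (pH 7.4), 12 mM glucose, 0.01% FAF-BSA and 0.1 mM IBMX. Cells were exposed to compound for 60 min, then lysed. cAMP was read by enzyme fragment complementation fluorescence; EC50 and Emax reported.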
In general terms: Cyclic AMP is a second messenger, typically raised through Gs and lowered through Gi signalling.

Series [2] has as its target T2, Glucose-dependent insulinotropic receptor (Homo sapiens) (UniProt Q8TDV5).
T2 sequence (whole entry): T1 sequence (Q8TDV5 whole entry)
In words: Intrinsic activity at human GPR119 expressed in HEK293 cells co-expressing Flp-In-T-Rex assessed as cAMP accumulation after 60 mins relative to propan-2-yl 4-({6-[(2-fluoro-4-methanesulfonylphenyl)amino]pyrimidin-4-yl}oxy)piperidine-1-carboxylate. In kind it is functional, cell-based. An outline of the steps: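 Tetracycline-inducible human GPR119 cells plated 7.5 × 10⁵/well 24 h ahead in growth medium (DMEM, 10% FBS) with 1 ng/ml tetracycline. Compound exposure 60 min, then lysis; cAMP read by enzyme fragment complementation fluorescence. EC₅₀ and Emax derived.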

Series [3] addresses Glucose-dependent insulinotropic receptor (Homo sapiens) (UniProt Q8TDV5). In words: Agonist activity at human GPR119 expressed in HEK293 cells co-expressing Flp-In-T-Rex assessed as cAMP accumulation after 60 mins.
Series [4] is described as follows: Metabolic stability in mouse liver microsomes assessed as compound remaining after 10 mins. The class given is ADME. To be noted: read-out: Stability.
Series [5] can be described thus: Metabolic stability in human liver microsomes assessed as compound remaining after 10 mins. In kind it is ADME. Particulars: read-out: Stability. On the technique in general: Liver microsomes are vesicles of endoplasmic reticulum, rich in cytochrome P450 enzymes.
Series [6] is described as follows: Inhibition of CYP450 (unknown origin). The class given is ADME. Particulars: human.
Series [7] is described as follows: Aqueous solubility of the compound at pH 6.5. The class given is physicochemical.
The target in series [8] is T3, Nuclear receptor subfamily 1 group I member 2 (Homo sapiens, UniProt O75469).
T3 sequence (O75469 whole entry): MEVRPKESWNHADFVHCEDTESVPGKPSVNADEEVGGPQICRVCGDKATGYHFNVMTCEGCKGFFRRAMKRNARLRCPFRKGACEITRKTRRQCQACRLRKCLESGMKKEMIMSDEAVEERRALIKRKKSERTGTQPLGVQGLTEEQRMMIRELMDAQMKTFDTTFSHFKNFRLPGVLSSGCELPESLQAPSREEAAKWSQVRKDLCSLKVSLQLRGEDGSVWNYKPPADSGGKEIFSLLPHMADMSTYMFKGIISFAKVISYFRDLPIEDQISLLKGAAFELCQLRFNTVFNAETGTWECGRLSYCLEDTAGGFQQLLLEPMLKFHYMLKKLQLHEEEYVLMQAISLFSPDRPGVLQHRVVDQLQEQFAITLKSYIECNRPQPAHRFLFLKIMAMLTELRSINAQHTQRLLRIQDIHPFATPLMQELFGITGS
Nature of the series: Transactivation of PXR (unknown origin).

A short description of series [9]: Permeability of the compound by PAMPA. The class given is physicochemical. In general terms: The PAMPA barrier holds no transporters, so it reflects passive diffusion.

As for `CCCS(=O)(=O)N1CC=C(c2ccc3c(c2)CC(C2CCN(Cc4ccccc4)CC2)O3)CC1` (racemic), the EC50 – broadly, the midpoint of the concentration-response curve – in series [1] amounted to 521 nM. Besides, the Emax (in general, the size of the effect at its maximum, as opposed to the concentration needed) in [2] is 88%. For the same compound, the outcome in series [3] was Active.
`CCCc1cnc(N2CCC(C3(C)Cc4cc(C5=CCN(S(=O)(=O)CCCO)CC5)ccc4O3)CC2)nc1` (racemic): the 50% effective concentration (EC50) in [1] is 78 nM. For the same compound, the Emax in series [2] was 78%. Moreover, the remaining at 10 min in series [4] was found to be 42%; in series [5] it was 72%.
As for `CCCc1cnc(N2CCC(C3Cc4cc(C5=CCN(S(=O)(=O)CCC)CC5)ccc4O3)CC2)nc1` (racemic), in [1], the EC50 was 82 nM. In addition, in series [2], the Emax stood at 107%. In series [3], the outcome was Active. In addition, the values for the remaining at 10 min in [4] and in series [5] were 58% and 71%, respectively.
On to `CCCc1cnc(N2CCC(C3Cc4c(ccc(C5=CCN(S(=O)(=O)CCC)CC5)c4F)O3)CC2)nc1` (racemic), for which, in [1], the EC50 was determined as 5 nM. The Emax in [2] was determined as 123%. The “inhibition (INH)” value in [6] is reported as “Not Active”. Also, in series [7] (aqueous, read-out: solubility), the solubility (in general, the concentration that dissolves in the medium under given conditions) was under 1 µg/mL. Also, the Activity result in series [8] is recorded as “Not Active”. In [9], the permeability result is “permeable”. Also, the remaining at 10 min in series [4] came to 78%; in series [5], 87%.
Turning to `CCCc1cnc(N2CCC(C3Cc4cc(N5CCN(S(=O)(=O)CCC)CC5)ccc4O3)CC2)nc1` (racemic), the EC50 in series [1] turned out to be 544 nM. Also, the Emax in series [2] was determined as 74%. In addition, the remaining at 10 min came to 44% in series [4] and 82% in [5].
As to `CCCS(=O)(=O)N1CC=C(c2ccc3c(c2)CC(C2CCN(C(=O)OC(C)C)CC2)O3)CC1` (racemic), the EC50 in series [1] was 103 nM. Moreover, in series [2], the Emax was 61%. Moreover, the result in series [3] was Active. Moreover, the figures for the remaining at 10 min in series [4] and in [5] were 12% and 10%, respectively.
Consider `CCCc1cnc(N2CCC(C3Cc4cc(C5CCN(S(=O)(=O)CCC)CC5)ccc4O3)CC2)nc1` (racemic), for which the EC50 in [1] is 386 nM. In addition, in series [2], the Emax was found to be 43%. Moreover, the values for the remaining at 10 min in series [4] and in series [5] were 52% and 70%, respectively.
Turning to `CCCS(=O)(=O)N1CC=C(c2ccc3c(c2)CC(C2CCN(c4ncc(C5CC5)cn4)CC2)O3)CC1` (racemic), the EC50 in [1] came to 67 nM. The Emax in series [2] came out at 85%. Also, the outcome in series [3] was Active. The remaining at 10 min in series [4] came out at 3%; in [5], 58%.
Regarding `CCCS(=O)(=O)N1CC=C(c2ccc3c(c2)CC(C2CCN(c4ccc(C(F)(F)F)cn4)CC2)O3)CC1` (racemic), the EC50 in series [1] stood at 34 nM. In [2], the Emax is 99%. Further, the outcome in series [3] was Active. Further, the remaining at 10 min in series [4] was found to be 46%; in [5], 47%.
`CCCc1cnc(N2CCC(C3Cc4cc(C5=CCN(S(=O)(=O)CCCCO)CC5)cc(F)c4O3)CC2)nc1` (racemic): the EC50 in series [1] was found to be 60 nM. Besides, the Emax in [2] worked out at 98%. The remaining at 10 min in [4] amounted to 59%; in series [5], 73%.
For the compound `CCCS(=O)(=O)N1CC=C(c2ccc3c(c2)CC(C2CCN(C(=O)OC4CCCCC4)CC2)O3)CC1` (racemic), in [1], the EC50 came out at 51 nM. For the same compound, the Emax in series [2] worked out at 56%. Further, the result in series [3] was Active.
For the compound `CCCS(=O)(=O)N1CC=C(c2ccc3c(c2)CC(C2CCN(c4ncc(C(F)(F)F)cn4)CC2)O3)CC1` (racemic), the EC50 in series [1] was determined as 14 nM. Also, the Emax in [2] stood at 118%. Further, the result in series [3] was Active. Moreover, in series [7] (buffer), the solubility entry was “Insoluble”. In addition, the remaining at 10 min in series [5] came out at 58%.
`CCCc1cnc(N2CCC(C3Cc4c(F)c(C5=CCN(S(=O)(=O)CCC(C)(C)O)CC5)cc(F)c4O3)CC2)nc1` (racemic): the EC50 in series [1] was 101 nM. Moreover, the Emax in series [2] was found to be 82%. Further, the remaining at 10 min in series [4] was determined as 61%; in series [5], 55%.
The matching figures for `CCCc1cnc(N2CCC(C3Cc4cc(C5=CCN(S(=O)(=O)CCCO)CC5)cc(F)c4O3)CC2)nc1` (racemic): 122 nM, 92%, 60% and 100%.
For `CCCc1cnc(N2CCC(C3(C)Cc4cc(C5=CCN(S(=O)(=O)CCC)CC5)ccc4O3)CC2)nc1` (racemic), in that order: 70 nM, 48%, 52% and 68%.
Regarding `CCCc1cnc(N2CCC(C3Cc4cc(-c5ccc(S(C)(=O)=O)cc5F)ccc4O3)CC2)nc1` (racemic), the half-maximal effective concentration (EC50) in series [1] is 541 nM. Also, the Emax in series [2] came to 53%.
As for `CCCc1cnc(N2CCC(C3(C)Cc4cc(C5=CCN(S(=O)(=O)CCCCO)CC5)ccc4O3)CC2)nc1` (racemic), the EC50 in series [1] stood at 28 nM. Further, in series [2], the Emax was determined as 67%. Further, the remaining at 10 min in series [4] stood at 70%; in series [5], 67%.
For the compound `CCCc1cnc(N2CCC(C3Cc4c(F)c(C5=CCN(S(=O)(=O)CCCO)CC5)cc(F)c4O3)CC2)nc1` (racemic), in series [1], the EC50 was determined as 16 nM. Also, the Emax in series [2] is 86%. Also, the values for the remaining at 10 min in series [4] and in series [5] were 82% and 89%, respectively.
For `CCCc1cnc(N2CCC(C3Cc4cc(C5=CCN(S(=O)(=O)CCC)CC5)cc(F)c4O3)CC2)nc1` (racemic), in that order: 62 nM, 93%, 74% and 97%.
As to `CCCS(=O)(=O)N1CC=C(c2ccc3c(c2)CC(C2CCN(c4ncc(Cl)cn4)CC2)O3)CC1` (racemic), the EC50 in [1] came out at 78 nM. For the same compound, the Emax in series [2] is 88%. Besides, the result in [3] was Active. The remaining at 10 min is 45% in [4] and 48% in series [5].
Regarding `CCCS(=O)(=O)N1CC=C(c2ccc3c(c2)CC(C2CCN(S(=O)(=O)CCC)CC2)O3)CC1` (racemic), the EC50 in series [1] was determined as 1000 nM. For the same compound, the Emax in series [2] is 43%. In series [3], the outcome was Active.
Regarding `CCCc1cnc(N2CCC(C3Cc4c(F)c(C5=CCN(S(=O)(=O)CCC)CC5)cc(F)c4O3)CC2)nc1` (racemic), the EC50 in series [1] turned out to be 2 nM. Further, the Emax in series [2] was 119%. For the same compound, the “inhibition (INH)” value in series [6] is “Not Active”. Besides, the solubility in series [7] (aqueous, read-out: solubility) was under 1 µg/mL. Further, the Activity entry in [8] is on record as “Not Active”. Besides, the permeability entry in [9] was “permeable”. In addition, the results for the remaining at 10 min in [4] and in series [5] were 80% and 78%, respectively.
